Screening data: PubChem, several laboratories
Most compounds without a hit are left out; they make up all but 4.2% or so of the library.
KCNQ1 block: inhibitors of human KCNQ1 channel, primary screen, cell-based, thallium flux, high-throughput; CHO-K1 KCNQ1, FluxOR thallium flux fluorescence; active compounds read high; AID 2642, 2010; 1.3% of 310,000 active; B-score at 10 µM; Potassium voltage-gated channel subfamily KQT member 1 (Homo sapiens), P51787;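 active = compounds whose thallium flux B-score, printed positive for inhibition, exceeds three library SD while starting fluorescence stays within three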;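 also: channel opened by potassium depolarization with thallium stimulus after 20 min compound exposure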
AI-2 QS mod: Vibrio harveyi AI-2 quorum sensing modulators, primary screen, JMH597 strain, luminescence/OD600 ratio; 0.4% of 300,000 active; activity change, % at 7.5 µM; Vibrio harveyi JMH597 AI-2 luminescence/OD600 ratio, 9 h; active compounds read low; strain lacks LuxN and CqsS sensors; 0 = neutral-control median; in the data active = activity change below about -75%, passing the limit was not always enough;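 also: luminescence divided by OD600 gain over 9 h not by final OD600 alone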
KCNQ1 pot: potentiators or activators of KCNQ1 channel, primary screen, cell-based, thallium flux, high-throughput; CHO-K1 KCNQ1, thallium flux FluxOR fluorescence; active compounds read high; B-score at 10 µM; 0.35% of 310,000 active;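 active = fluorescence ratio B-score, a plate-corrected score, at least three library SD, with initial intensity B-score within 5 SD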
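System: CHO-K1 cells stably expressing KCNQ1 / Medium: assay buffer for compound exposure, DMSO matched across wells / Reagent: thallium- and potassium-containing depolarizing buffer / Compound: one concentration, matched DMSO / Incubation: 20 min compound pretreatment at room temperature / Measured by: kinetic FluxOR fluorescence, 10 s baseline plus 110 s post-stimulus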
hERG protect: hERG rescue from dofetilide block, primary screen, cell-based, CHO-hERG, FluxOR thallium flux, dofetilide IC70; 0.51% of 310,000 active; activation (rescue from dofetilide block), less the hit threshold, % at 10 µM; AID 1511, 2009; Voltage-gated inwardly rectifying potassium channel KCNH2 (Homo sapiens), Q12809; dofetilide IC70 present;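 active = activation above the mean of controls blocked by dofetilide plus 5 SD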;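 also: thallium influx through hERG after potassium depolarization seen as dye fluorescence rise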
Target sequence (Q12809 whole entry, looked up): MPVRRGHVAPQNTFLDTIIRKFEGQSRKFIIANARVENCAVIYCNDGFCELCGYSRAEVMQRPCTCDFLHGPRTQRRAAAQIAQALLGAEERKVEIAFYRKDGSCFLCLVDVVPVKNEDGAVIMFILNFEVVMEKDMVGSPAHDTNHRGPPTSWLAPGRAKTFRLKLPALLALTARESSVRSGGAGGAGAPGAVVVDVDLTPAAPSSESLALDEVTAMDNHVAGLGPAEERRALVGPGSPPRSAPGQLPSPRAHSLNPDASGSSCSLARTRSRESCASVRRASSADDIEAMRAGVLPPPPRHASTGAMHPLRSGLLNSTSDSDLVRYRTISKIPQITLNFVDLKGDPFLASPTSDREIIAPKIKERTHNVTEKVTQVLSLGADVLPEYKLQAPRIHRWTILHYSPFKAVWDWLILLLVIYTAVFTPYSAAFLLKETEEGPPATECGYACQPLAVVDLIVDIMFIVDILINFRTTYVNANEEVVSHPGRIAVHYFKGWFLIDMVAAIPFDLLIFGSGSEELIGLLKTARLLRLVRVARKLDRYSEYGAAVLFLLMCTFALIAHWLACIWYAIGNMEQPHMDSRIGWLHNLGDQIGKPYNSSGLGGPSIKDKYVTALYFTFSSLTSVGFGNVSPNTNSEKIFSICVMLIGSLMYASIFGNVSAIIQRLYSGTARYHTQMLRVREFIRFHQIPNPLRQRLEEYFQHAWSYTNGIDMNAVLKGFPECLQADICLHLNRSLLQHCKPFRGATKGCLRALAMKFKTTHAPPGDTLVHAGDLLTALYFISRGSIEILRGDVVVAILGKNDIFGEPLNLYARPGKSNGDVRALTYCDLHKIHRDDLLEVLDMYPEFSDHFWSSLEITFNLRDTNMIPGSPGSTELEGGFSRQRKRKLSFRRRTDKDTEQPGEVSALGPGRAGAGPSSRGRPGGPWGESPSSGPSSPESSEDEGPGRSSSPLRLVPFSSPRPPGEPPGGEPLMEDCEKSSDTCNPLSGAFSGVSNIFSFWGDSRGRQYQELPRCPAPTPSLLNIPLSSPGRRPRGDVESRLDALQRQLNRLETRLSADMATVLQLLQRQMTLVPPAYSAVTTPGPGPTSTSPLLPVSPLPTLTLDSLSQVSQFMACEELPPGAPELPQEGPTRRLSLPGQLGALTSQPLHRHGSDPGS
KCC2 mod: KCC2 cotransporter modulators, thallium flux, primary screen, cell-based, HEK293 KCC2, FluoZin-2 fluorescence, MLSMR; B-score of Tl+ flux slope (higher = more flux/activation; lower = inhibition) at 10 µM; 2.2% of 190,000 active; Solute carrier family 12 member 5 (Homo sapiens), Q9H2X9; KCC2 cells, thallium flux FluoZin-2 fluorescence;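 active = thallium flux slope and its plate-corrected score both differing from the plate sample mean at a set confidence after two filtering rounds, in either direction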;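 also: slope of fluorescence scaled to starting intensity during 10 to 20 s after thallium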
Mot1-301 SUMO: yeast Mot1-301 growth rescue at high temperature, primary screen, SUMOylation pathway inhibitor project, S. cerevisiae, ATP luminescence, 38.5C. growth rescue, % at 18.8 µM. 1% of 320,000 active. AID 2716, 2010. S. cerevisiae Mot1-301 growth rescue; percent above DMSO median, 100 means doubled;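 active = every valid replicate shows activation above 250% relative to neutral control wells; inactive = the rest, any valid replicate at or below 250%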
Each line names hits and unclear results; the compound was inactive in the other large screens.

O=C(Nc1cccc2cccnc12)c1ccccc1Cl	Mot1-301 SUMO 332 (no result: KCC2 mod)
O=C(Cn1cnc2ccccc21)c1ccccc1	hERG protect 5.0 (no result: KCC2 mod)
O=C(NNC(=O)c1ccccc1[N+](=O)[O-])c1csc(N2CCOCC2)n1	none (no result: AI-2 QS mod, KCC2 mod)
Cc1ccc(CN(Cc2cc3cccc(C)c3[nH]c2=O)C(=O)N(C)C)cc1	Mot1-301 SUMO 317 (no result: KCC2 mod)
CCOC(=O)c1c(NC(=O)C2C3C=CC(C3)C2C(=O)O)sc2c1CCC(CC)C2 (stereo not drawn)	KCC2 mod -5.8
O=C(Nc1cnn(C23CC4CC(CC(C4)C2)C3)c1)c1cnn2c(C(F)(F)F)cc(-c3ccco3)nc12	KCNQ1 block 11
O=C(COC(=O)c1cccc(NS(=O)(=O)/C=C/c2ccccc2)c1)Nc1ccccc1OC(F)F	none
CC(C)CC(C(=O)NC1CCCC1)N(Cc1ccc2c(c1)OCO2)C(=O)c1snc(C(N)=O)c1N (stereo not drawn)	KCNQ1 block 6
CCOc1ccc(C(=O)CC(NCc2cccs2)C(=O)O)cc1 (stereo not drawn)	none
N/C(=N\OC(=O)Nc1ccccc1)c1ncc([N+](=O)[O-])s1	AI-2 QS mod -88
Cc1ccc(NC(=O)C2C3/C=C\CCCCC32)cc1C (stereo not drawn)	none (no result: KCC2 mod)
CC12CCC(C(=O)OC3CCCCC3)(OC1=O)C2(C)C (stereo not drawn)	hERG protect 5.8 (no result: KCC2 mod)
COc1ccc(CCN2C(=O)CSC2=Nc2ccc(C(C)C)cc2)cc1OC	none
Cn1c2ccsc2c2ncn(Cc3ccccc3F)c(=O)c21	none (no result: KCNQ1 block, AI-2 QS mod, KCNQ1 pot, hERG protect, KCC2 mod)
CC(c1ccccc1)N(CCC(c1ccccc1)C1CCOC(C)(C)C1)C(=O)c1ccco1 (stereo not drawn)	KCNQ1 block 9
CC(C)CNC(=O)C(=O)NCc1ccccn1	Mot1-301 SUMO 315.4
CCOC(=O)C(O)(NC(=O)c1cccnc1)C(F)(F)F (stereo not drawn)	none
Cc1cccc(N2C(=O)CC(Sc3nc(-c4ccccc4)c4cc(Cl)ccc4n3)C2=O)c1 (stereo not drawn)	none (no result: KCC2 mod)
CC1(C)CC(=O)C(CC(=O)Nc2cc(C(F)(F)F)ccc2Cl)C(=O)C1	none (no result: Mot1-301 SUMO)
CC(C)N(C(=O)CSc1ncnc2sc(-c3ccccc3)cc12)C(C)C	KCC2 mod 7.1 (no result: Mot1-301 SUMO)
O=C1C(=O)N(CCN2CCOCC2)C(c2ccccc2F)/C1=C(\O)c1ccc(S(=O)(=O)N2CCOCC2)cc1 (stereo not drawn)	none (no result: KCC2 mod)
CCOc1ccc(NC(=O)CN(C)C(=O)c2cc3c(s2)CCC(C)C3)cc1OCC (stereo not drawn)	none (no result: KCNQ1 block, AI-2 QS mod, KCNQ1 pot, hERG protect, KCC2 mod)
Cc1ccccc1-n1nnnc1SCC(=O)NNC(=O)c1ccc(NC(=O)CC#N)cc1	none (no result: KCNQ1 block, AI-2 QS mod, KCNQ1 pot, hERG protect, KCC2 mod)
CC1CCc2nc3ccc(S(=O)(=O)N4CCC(C(=O)NC(C)c5ccccc5)CC4)cc3c(C(=O)O)c2C1 (stereo not drawn)	none (no result: KCC2 mod)
COc1ccc(NC(=O)c2ccccc2NS(=O)(=O)c2ccc(C)cc2)c([N+](=O)[O-])c1	Mot1-301 SUMO 823
C=CCN=C1N[C@@H](c2cccc(C(F)(F)F)c2)C(C(=O)OC)=C(C)N1CC	none (no result: KCC2 mod)
COc1ccc(NC(=O)COC(=O)Cn2cnc3ccccc32)cc1	none (no result: KCNQ1 block, AI-2 QS mod, KCNQ1 pot, hERG protect, KCC2 mod)
CN1CC=C2C(C#N)=C(N)C(C#N)(C#N)[C@H](c3cccc(Cl)c3)C2C1 (stereo partly drawn)	KCNQ1 block 8
CCCCn1c(O)c(N=Nc2ccccn2)c2ccccc21	KCC2 mod 11
Cc1c(CCC(=O)NCCC(=O)O)c(=O)oc2c(C)c3oc4c(c3cc12)CCCC4	none (no result: KCC2 mod)
O=C(CN1C(=O)NC2(CCCCCCC2)C1=O)NC(=O)NCc1ccco1	Mot1-301 SUMO 337
Cc1ccc2[nH]c(=O)c(C(c3nnnn3CC3CCCO3)N3CCc4ccccc4C3)cc2c1 (stereo not drawn)	none
COc1ccc(NS(=O)(=O)c2ccc3c(c2)NC(=O)CO3)cc1	AI-2 QS mod -81 (no result: KCC2 mod)
CCOc1ccc(C(C)(C)C)cc1S(=O)(=O)n1nc(C)cc1C	KCNQ1 block 6
COc1ccc(CN(C(=O)c2snc(C(N)=O)c2N)C(CC(C)C)C(=O)NC2CCCCC2)cc1 (stereo not drawn)	none (no result: KCC2 mod)
O=C(Cc1c[nH]c2ccccc12)Nc1ccc(N2CCOCC2)cc1	none
COc1ccc(NC(=O)COc2ccccc2C)cc1S(=O)(=O)N1CCCCC1	none (no result: KCC2 mod)
